The source made the active and inactive calls. The rule behind the calls is not given here.
Key:
[1] = biological target: T1, Histamine H3 receptor (Homo sapiens, UniProt Q9Y5N1); experiment: Antagonist activity at human histamine H3 receptor expressed in HEK293 cells assessed by forskolin induced cAMP response element activation after 5 hrs by luciferase reporter gene assay; assay type: functional, cell-based
[2] = Antioxidant activity assessed as ABTS free radical scavenging activity after 6 mins by spectrophotometry; assay type: functional
Outline: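 ABTS (7 mM in water) reacted with 2.45 mM potassium persulfate (final), held in dark at room temperature ≥18 h to form radical cation, then serially diluted. Antioxidant added, mixed by pipette bubbling; absorbance at 415 nm read 6 min after addition, equilibrated at 30 °C. Each treatment repeated three times; melatonin as comparator.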

[3] = biological target: T2, hERG (KCNH2) (Homo sapiens, UniProt Q12809); experiment: Inhibition of human ERG expressed in HEK293 cells assessed as membrane depolarization at 3 uM by patch-clamp method; assay type: cell-based; conditions: HEK293 cells that express hERG
T2 sequence (Q12809 whole entry): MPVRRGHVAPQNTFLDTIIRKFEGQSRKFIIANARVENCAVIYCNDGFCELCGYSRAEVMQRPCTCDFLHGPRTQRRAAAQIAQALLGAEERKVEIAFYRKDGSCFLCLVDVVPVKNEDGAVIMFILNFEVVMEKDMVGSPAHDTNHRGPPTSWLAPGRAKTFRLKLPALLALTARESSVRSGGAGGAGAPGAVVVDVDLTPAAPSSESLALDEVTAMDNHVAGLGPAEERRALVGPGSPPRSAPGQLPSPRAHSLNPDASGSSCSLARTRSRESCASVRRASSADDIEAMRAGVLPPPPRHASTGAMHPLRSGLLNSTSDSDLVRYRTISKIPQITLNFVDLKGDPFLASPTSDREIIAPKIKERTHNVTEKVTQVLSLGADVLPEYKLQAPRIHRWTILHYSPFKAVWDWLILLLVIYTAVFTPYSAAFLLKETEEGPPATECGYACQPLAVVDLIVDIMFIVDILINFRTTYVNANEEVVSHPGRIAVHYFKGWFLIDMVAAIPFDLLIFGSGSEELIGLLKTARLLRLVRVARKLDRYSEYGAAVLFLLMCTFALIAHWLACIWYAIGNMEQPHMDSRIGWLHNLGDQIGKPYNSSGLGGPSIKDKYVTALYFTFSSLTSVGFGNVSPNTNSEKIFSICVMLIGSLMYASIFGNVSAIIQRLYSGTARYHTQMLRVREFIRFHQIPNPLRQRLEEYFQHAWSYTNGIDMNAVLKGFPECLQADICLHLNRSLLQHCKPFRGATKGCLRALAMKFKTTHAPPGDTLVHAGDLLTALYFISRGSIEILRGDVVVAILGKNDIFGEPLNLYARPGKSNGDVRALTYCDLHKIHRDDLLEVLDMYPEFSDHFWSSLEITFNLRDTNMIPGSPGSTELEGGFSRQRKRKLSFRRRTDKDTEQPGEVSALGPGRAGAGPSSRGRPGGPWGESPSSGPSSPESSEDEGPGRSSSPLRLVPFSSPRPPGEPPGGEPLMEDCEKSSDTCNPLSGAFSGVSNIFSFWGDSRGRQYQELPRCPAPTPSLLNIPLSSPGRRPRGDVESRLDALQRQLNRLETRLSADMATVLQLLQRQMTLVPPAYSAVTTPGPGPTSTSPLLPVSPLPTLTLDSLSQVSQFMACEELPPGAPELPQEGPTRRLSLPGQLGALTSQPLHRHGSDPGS

[4] = biological target: Histamine H4 receptor (Homo sapiens) (UniProt Q9H3N8); experiment: Antagonist activity at human histamine H4 receptor expressed in HEK293 cells assessed by forskolin induced cAMP response element activation after 5 hrs by luciferase reporter gene assay; assay type: functional, cell-based
Outline: (§1)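 Stable HEK-293 lines co-transfected with human H1, H2 or H4 receptor plus pCRE-Luc (G418 800 µg/mL selection), grown overnight to 90–95% confluence. Cells got 10 µM forskolin plus graded compound concentrations with 5 µM histamine in serum-free DMEM, 5 h at 37 °C. Read-out was firefly luciferase. Triplicate points, three separate experiments.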

[5] = biological target: Histamine H2 receptor (Homo sapiens) (UniProt P25021); experiment: Antagonist activity at human histamine H2 receptor expressed in HEK293 cells assessed by forskolin induced cAMP response element activation after 5 hrs by luciferase reporter gene assay; assay type: functional, cell-based; outline: as §1
Sequence of Histamine H2 receptor (Homo sapiens) (P25021 whole entry): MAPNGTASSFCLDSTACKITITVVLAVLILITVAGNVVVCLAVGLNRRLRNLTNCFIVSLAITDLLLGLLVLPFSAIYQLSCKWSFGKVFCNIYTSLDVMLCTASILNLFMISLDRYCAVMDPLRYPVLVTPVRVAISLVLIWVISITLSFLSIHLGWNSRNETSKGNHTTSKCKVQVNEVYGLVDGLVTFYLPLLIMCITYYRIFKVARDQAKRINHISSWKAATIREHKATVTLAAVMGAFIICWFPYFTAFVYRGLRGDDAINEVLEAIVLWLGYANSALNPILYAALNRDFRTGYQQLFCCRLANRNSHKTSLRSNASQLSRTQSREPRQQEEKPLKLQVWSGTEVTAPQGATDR

[6] = biological target: Histamine H1 receptor (Homo sapiens) (UniProt P35367); experiment: Antagonist activity at human histamine H1 receptor expressed in HEK293 cells assessed by forskolin induced cAMP response element activation after 5 hrs by luciferase reporter gene assay; assay type: functional, cell-based; outline: as §1
Sequence of Histamine H1 receptor (Homo sapiens) (P35367 whole entry): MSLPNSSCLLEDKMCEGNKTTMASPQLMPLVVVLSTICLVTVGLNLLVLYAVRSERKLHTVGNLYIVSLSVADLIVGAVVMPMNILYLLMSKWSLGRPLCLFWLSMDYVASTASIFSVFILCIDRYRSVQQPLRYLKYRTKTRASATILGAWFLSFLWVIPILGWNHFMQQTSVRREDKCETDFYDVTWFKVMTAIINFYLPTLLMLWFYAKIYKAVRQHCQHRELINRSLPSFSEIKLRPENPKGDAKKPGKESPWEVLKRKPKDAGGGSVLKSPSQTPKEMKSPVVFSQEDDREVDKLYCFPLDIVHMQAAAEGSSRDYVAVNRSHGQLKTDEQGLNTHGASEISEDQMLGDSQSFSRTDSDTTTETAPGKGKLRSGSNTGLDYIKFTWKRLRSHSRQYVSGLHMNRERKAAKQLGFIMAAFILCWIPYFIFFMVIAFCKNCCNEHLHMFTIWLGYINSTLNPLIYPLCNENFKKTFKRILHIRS

[7] = biological target: T1, Histamine H3 receptor; experiment: Displacement of […] from human histamine H3 receptor expressed in HEK293 cells after 90 to 120 mins by liquid scintillation counting; assay type: cell-based
[8] = biological target: T2, hERG (KCNH2); experiment: Inhibition of human ERG expressed in HEK293 cells assessed as membrane depolarization at 100 nM by patch-clamp method; assay type: cell-based; conditions: HEK293 cells that express hERG

T1 sequence (Q9Y5N1 whole entry): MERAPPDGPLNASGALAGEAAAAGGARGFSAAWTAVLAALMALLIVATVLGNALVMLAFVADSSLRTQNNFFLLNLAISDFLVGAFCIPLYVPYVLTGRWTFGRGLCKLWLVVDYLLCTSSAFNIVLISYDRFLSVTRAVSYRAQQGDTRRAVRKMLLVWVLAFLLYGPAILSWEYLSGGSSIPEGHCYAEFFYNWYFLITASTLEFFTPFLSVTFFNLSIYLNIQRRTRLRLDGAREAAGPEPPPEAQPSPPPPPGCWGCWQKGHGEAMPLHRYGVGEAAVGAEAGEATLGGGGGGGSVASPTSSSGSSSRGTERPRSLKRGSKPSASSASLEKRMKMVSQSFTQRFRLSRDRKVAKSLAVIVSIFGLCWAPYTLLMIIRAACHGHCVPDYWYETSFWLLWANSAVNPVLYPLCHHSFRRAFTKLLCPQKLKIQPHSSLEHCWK

| Compound | IC50 [1] [nM] | also measured |
| --- | --- | --- |
| O=C(Nc1ccc(CN2CCCCC2)cc1)c1c[nH]c2ccccc12 | 1210 |  |
| c1ccc2c(CNc3ccc(CN4CCCCC4)cc3)c[nH]c2c1 | 540 |  |
| COc1ccc2[nH]cc(CCNC(C)=O)c2c1 [MELATONIN] |  | IC50 [2]: 1920 nM |
| c1ccc2c(CCNc3ccc(CN4CCCCC4)cc3)c[nH]c2c1 | 80 | inhibition at 3 µM [3]: 87% |
| O=C(Cc1c[nH]c2ccccc12)Nc1ccc(CN2CCCCC2)cc1 | 2840 |  |
| CCN(CC)Cc1ccc(NCCc2c[nH]c3ccccc23)cc1 | 290 |  |
| O=C(Cc1c[nH]c2ccccc12)Nc1ccc(CN2CCOCC2)cc1 | 2190 | inhibition at 3 µM [3]: 6%; IC50 [2]: 4710 nM |
| c1ccc2c(CCNc3ccc(CN4CCCC4)cc3)c[nH]c2c1 | 180 | inhibition at 3 µM [3]: 73% |
| c1ccc2c(CCNc3ccc(CN4CCOCC4)cc3)c[nH]c2c1 | 49 | Activity [4]: inactive; Activity [5]: inactive; Activity [6]: inactive; Ki [7]: 4.26 nM; inhibition at 3 µM [3]: 54%; IC50 [2]: 3050 nM |
| c1ccc2c(CCCNc3ccc(CN4CCOCC4)cc3)c[nH]c2c1 | 490 |  |
| COc1cc(N)c(Cl)cc1C(=O)NC1CCN(CCCOc2ccc(F)cc2)CC1OC (stereo not drawn) [CISAPRIDE] |  | inhibition at 0.1 µM [8]: 89% |

More lines, main results first:

| IC50 [1] [nM] | Compound | also measured |
| --- | --- | --- |
| 1370 | O=C(Cc1c[nH]c2ccccc12)Nc1ccc(CN2CCCC2)cc1 |  |
| > 10000 | O=C(CCc1c[nH]c2ccccc12)Nc1ccc(CN2CCCCC2)cc1 |  |
| 3500 | CCN(CC)Cc1ccc(NC(=O)Cc2c[nH]c3ccccc23)cc1 |  |
| 2460 | O=C(Cc1c[nH]c2ccccc12)Oc1ccc(CN2CCCC2)cc1 |  |
| > 10000 | O=C(CCc1c[nH]c2ccccc12)Oc1ccc(CN2CCCC2)cc1 |  |
| > 10000 | CCN(CC)Cc1ccc(NC(=O)CCc2c[nH]c3ccccc23)cc1 |  |
| 4610 | CCN(CC)Cc1ccc(OC(=O)Cc2c[nH]c3ccccc23)cc1 |  |
| 2030 | O=C(Oc1ccc(CN2CCCCC2)cc1)c1c[nH]c2ccccc12 |  |
| > 10000 | O=C(CCc1c[nH]c2ccccc12)Oc1ccc(CN2CCCCC2)cc1 |  |
| 790 | O=C(Cc1c[nH]c2ccccc12)Oc1ccc(CN2CCOCC2)cc1 | inhibition at 3 µM [3]: 12%; IC50 [2]: 5320 nM |
| > 10000 | CCN(CC)Cc1ccc(OC(=O)CCc2c[nH]c3ccccc23)cc1 |  |
| 1040 | O=C(Cc1c[nH]c2ccccc12)Oc1ccc(CN2CCCCC2)cc1 |  |
| > 10000 | O=C(CCc1c[nH]c2ccccc12)Nc1ccc(CN2CCCC2)cc1 |  |
| > 10000 | O=C(CCc1c[nH]c2ccccc12)Nc1ccc(CN2CCOCC2)cc1 |  |
| > 10000 | O=C(CCc1c[nH]c2ccccc12)Oc1ccc(CN2CCOCC2)cc1 |  |

Reference: ChEMBL document CHEMBL2417548, “Design and synthesis of novel 3-substituted-indole derivatives as selective H3 receptor antagonists and potent free radical scavengers” (Bioorg Med Chem, 2013)
